Active and inactive are the calls of the source. No cut-off for these calls is given here.
Experiments:
[1] = test system: HCC 2998; experiment: Cytotoxicity against human HCC2998 cells assessed as cell growth at 10^-5 M after 48 hrs by SRB assay; type: functional; settings: HCC 2998, 48 h, read-out: Activity
Summary of the method: (§1)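 NCI 60-cell-line one-dose primary screen: cells inoculated and preincubated 24–48 h, then test agent added at a single 10^-5 M concentration for a further 48 h. Endpoint is sulforhodamine B protein staining read spectrophotometrically. Reported as percent growth relative to untreated control cells.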

[2] = test system: Escherichia coli; experiment: Antibacterial activity against Escherichia coli at 1 to 5 mg/mL after 24 hrs by stiff-plate agar-diffusion method; type: functional, organism-based
Summary of the method: (§2)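 Agar diffusion (stiff plate) with test substances at 5 mg/mL in grooves, allowed to diffuse into nutrient agar; inoculum 10^9 c.f.u./mL; bacteria incubated 24 h at 35 °C. Read-out: inhibition zone diameter (not sensitive 11–15 mm, sensitive 16–25 mm, highly sensitive >25 mm). Vancomycin and oxacillin as standards; three repeats.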

[3] = test system: HL-60(TB); experiment: Cytotoxicity against human HL-60(TB) cells assessed as cell growth at 10^-5 M after 48 hrs by SRB assay; type: functional; settings: HL-60, 48 h, read-out: Activity
Summary of the method: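 NCI one-dose primary screen on the 60-line human tumour panel. Cells were inoculated and preincubated 24–48 h. Compound was added at 10^-5 M with 48 h continuous exposure. Sulforhodamine B protein staining was read spectrophotometrically. Results are percent growth relative to untreated control cells.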

[4] = test system: SK-MEL-5; experiment: Cytotoxicity against human SK-MEL-5 cells assessed as cell growth at 10^-5 M after 48 hrs by SRB assay; type: functional; settings: SK-MEL-5, 48 h, read-out: Activity
Summary of the method: (§3)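 NCI human tumor cell line panel from nine cancer types. Each line was inoculated and preincubated 24–48 h, then exposed to a single concentration (10^-5 M) for 48 h. Growth was read by sulforhodamine B protein staining, measured spectrophotometrically. Value reported as percent growth of treated cells relative to untreated controls.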

[5] = test system: Photobacterium leiognathi; experiment: Antibacterial activity against Photobacterium leiognathi Sh1 assessed as inhibition of bacterial luminescence at 0.025 mg/mL after 10 mins by bioluminometry-based chronic action test; type: functional; set-up: scale not given: the % may be the effect or the level left; settings: in the assay text read “after 16 to 18 hrs” for “after 10 mins”
Summary of the method: (§4)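 Chronic (growth plus luminescence) test with P. leiognathi Sh1 at 10^5 cells/mL in chloride solution, compounds added in DMSO. After 10 min at 25 °C, growth medium added at 1:50 and the mix incubated 16–18 h at 30 °C. Luminescence then measured by bioluminometer as % of untreated control. Tetracycline reference.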

[6] = test system: CAKI-1; experiment: Cytotoxicity against human Caki1 cells assessed as cell growth at 10^-5 M after 48 hrs by SRB assay; type: functional; settings: CAKI-1, 48 h, read-out: Activity; summary of the method: as §1
[7] = test system: MOLT-4; experiment: Cytotoxicity against human MOLT4 cells assessed as cell growth at 10^-5 M after 48 hrs by SRB assay; type: functional; settings: MOLT-4, 48 h, read-out: Activity; summary of the method: as §3
[8] = test system: Photobacterium leiognathi; experiment: Antibacterial activity against Photobacterium leiognathi Sh1 assessed as inhibition of bacterial luminescence at 0.25 mg/mL after 10 mins by bioluminometry-based chronic action test; type: functional; set-up: scale not given: the % may be the effect or the level left; settings: in the assay text read “after 16 to 18 hrs” for “after 10 mins”; summary of the method: as §4
[9] = test system: K562; experiment: Cytotoxicity against human K562 cells assessed as cell growth at 10^-5 M after 48 hrs by SRB assay; type: functional; settings: K562, 48 h, read-out: Activity; summary of the method: as §1
[10] = test system: A549; experiment: Cytotoxicity against human A549 cells assessed as cell growth at 10^-5 M after 48 hrs by SRB assay; type: functional; settings: A549, 48 h, read-out: Activity; summary of the method: as §1
[11] = test system: MDA-MB-231; experiment: Cytotoxicity against human MDA-MB-231 cells assessed as cell growth at 10^-5 M after 48 hrs by SRB assay; type: functional; settings: MDA-MB-231, 48 h, read-out: Activity; summary of the method: as §1
[12] = test system: PC-3; experiment: Cytotoxicity against human PC3 cells assessed as cell growth at 10^-5 M after 48 hrs by SRB assay; type: functional; settings: PC-3, 48 h, read-out: Activity; summary of the method: as §3
[13] = test system: SNB-75; experiment: Cytotoxicity against human SNB75 cells assessed as cell growth at 10^-5 M after 48 hrs by SRB assay; type: functional; settings: SNB-75, 48 h, read-out: Activity; summary of the method: as §3
[14] = test system: Photobacterium leiognathi; experiment: Antibacterial activity against Photobacterium leiognathi Sh1 assessed as inhibition of bacterial luminescence at 0.25 mg/mL after 10 mins by bioluminometry-based acute action test; type: functional; set-up: scale not given: the % may be the effect or the level left
Summary of the method: (§5)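 Marine P. leiognathi Sh1 (Azov Sea shrimp isolate) diluted in chloride solution to 10^5 cells/mL; compounds suspended in DMSO mixed with 1 mL bacterial suspension. Acute test: 10 min at 25 °C, then bioluminescence measured by bioluminometer as % of compound-free control. Tetracycline reference.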

[15] = test system: Yamadazyma tenuis; experiment: Antifungal activity against Candida tenuis at 1 to 5 mg/mL after 48 to 72 hrs by stiff-plate agar-diffusion method; type: functional, organism-based
Summary of the method: (§6)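 Fungal plates run by stiff-plate agar diffusion, substances applied to grooves at 5 mg/mL; 10^9 c.f.u./mL cells; incubation 48–72 h at 28–30 °C. Inhibition zone diameter scored (11–15 mm not sensitive, 16–25 mm sensitive, >25 mm highly sensitive). Nystatin standard; experiments done three times.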

[16] = test system: CCRF-CEM; experiment: Cytotoxicity against human CCRF-CEM cells assessed as cell growth at 10^-5 M after 48 hrs by SRB assay; type: functional; settings: read-out: Activity; summary of the method: as §1
[17] = test system: Photobacterium leiognathi; experiment: Antibacterial activity against Photobacterium leiognathi Sh1 at 0.1 to 0.25 ug/mL; type: functional, organism-based
[18] = test system: Staphylococcus aureus; experiment: Antibacterial activity against Staphylococcus aureus at 1 to 5 mg/mL after 24 hrs by stiff-plate agar-diffusion method; type: functional, organism-based; summary of the method: as §2
[19] = test system: Photobacterium leiognathi; experiment: Antibacterial activity against Photobacterium leiognathi Sh1 assessed as inhibition of bacterial luminescence at 0.1 mg/mL after 10 mins by bioluminometry-based chronic action test; type: functional; set-up: scale not given: the % may be the effect or the level left; settings: in the assay text read “after 16 to 18 hrs” for “after 10 mins”; summary of the method: as §4
[20] = test system: UO-31; experiment: Cytotoxicity against human UO31 cells assessed as cell growth at 10^-5 M after 48 hrs by SRB assay; type: functional; settings: UO-31, 48 h, read-out: Activity; summary of the method: as §3
[21] = test system: Photobacterium leiognathi; experiment: Antibacterial activity against Photobacterium leiognathi Sh1 assessed as inhibition of bacterial luminescence at 0.025 mg/mL after 10 mins by bioluminometry-based acute action test; type: functional; set-up: scale not given: the % may be the effect or the level left; summary of the method: as §5
[22] = test system: Mycobacterium; experiment: Antibacterial activity against Mycobacterium luteum at 1 to 5 mg/mL after 24 hrs by stiff-plate agar-diffusion method; type: functional, organism-based; summary of the method: as §2
[23] = test system: Photobacterium leiognathi; experiment: Antibacterial activity against Photobacterium leiognathi Sh1 assessed as inhibition of bacterial luminescence at 0.1 mg/mL after 10 mins by bioluminometry-based acute action test; type: functional; set-up: scale not given: the % may be the effect or the level left; summary of the method: as §5
[24] = test system: Aspergillus niger; experiment: Antifungal activity against Aspergillus niger at 1 to 5 mg/mL after 48 to 72 hrs by stiff-plate agar-diffusion method; type: functional, organism-based; summary of the method: as §6
[25] = test system: SR; experiment: Cytotoxicity against human SR cells assessed as cell growth at 10^-5 M after 48 hrs by SRB assay; type: functional; settings: read-out: Activity; summary of the method: as §3
[26] = test system: LOX IMVI; experiment: Cytotoxicity against human LOXIMVI cells assessed as cell growth at 10^-5 M after 48 hrs by SRB assay; type: functional; settings: read-out: Activity; summary of the method: as §1
[27] = test system: NCI-H522; experiment: Cytotoxicity against human NCI-H522 cells assessed as cell growth at 10^-5 M after 48 hrs by SRB assay; type: functional; settings: NCI-H522, 48 h, read-out: Activity; summary of the method: as §3

COc1ccc(-c2nn3c(SCC(=O)O)nc4ccccc4c3nc2=O)cc1
growth at 10 µM [1]: 94.7% | Activity [2]: inactive | growth at 10 µM [3]: 63.5% | growth at 10 µM [4]: 95.4% | Activity [5]: 88.9% | growth at 10 µM [6]: 91.4% | growth at 10 µM [7]: 84.8% | Activity [8]: 45% | growth at 10 µM [9]: 80.9% | growth at 10 µM [10]: 95.9% | growth at 10 µM [11]: 89.9% | growth at 10 µM [12]: 91.7% | growth at 10 µM [13]: 93.9% | Activity [14]: 0% | Activity [15]: inactive | growth at 10 µM [16]: 90.7% | Activity [17]: inactive | Activity [18]: inactive | Activity [19]: 191.5% | growth at 10 µM [20]: 91.6% | Activity [21]: 105% | Activity [22]: inactive | Activity [23]: 80% | Activity [24]: inactive | growth at 10 µM [25]: 65.8% | growth at 10 µM [26]: 86.9% | growth at 10 µM [27]: 94.9%
